Measured values reported in PMC5645071 (Journal of controlled release : official journal of the …, 2015).

Tests used:
lung tumor tissue = assay: Hematoxylin and eosin staining of lung tumor tissue; type: in vivo, Nu/nu mice
[1] = system: H1650 cancer stem cell xenograft tumor; type: in vivo; settings: 20 mg/kg oral gavage
[2] = Pharmacokinetics / bioavailability in dogs; type: in vivo
SOX2 = assay: Western blot of tumor lysates: SOX2; type: in vivo, Nu/nu mice
Summary of the method: (§1)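 Nu/nu mice bearing H1650 cancer-stem-cell tumours got vehicle or test compound by oral gavage, solution or self-emulsified form, 20 mg/kg (solution every other day). Tumour nodules were lysed in RIPA pH 8.0 with protease inhibitor; 50 µg protein (BCA) on 10% SDS-PAGE, nitrocellulose, 5% milk/TBST block, antibodies 1:1000, HRP secondary. Signal normalised to β-actin; three replicates, mean ± SEM, one-way ANOVA with Tukey test.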

Nanog = assay: Western blot of tumor lysates: Nanog; type: in vivo, Nu/nu mice
NF-КB = assay: Western blot of tumor lysates: NF-КB; type: in vivo, Nu/nu mice
Summary of the method: as §1

Bcl-2 = assay: Western blot of tumor lysates: Bcl-2; type: in vivo, Nu/nu mice; settings: densitometry
Summary of the method: as §1

[3] = system: H1650 cancer stem cell orthotopic lung tumor; type: in vivo; settings: 20 mg/kg oral gavage, 30 days treatment
In vitro release study = type: physicochemical; settings: in 24 h, distilled water, 37 °C, 50 rpm
Summary of the method: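 Test formulation equivalent to 2 mg drug stirred in USP apparatus II with 200 ml distilled water, […], paddle 50 rpm. At set intervals, 1 ml aliquots were withdrawn, filtered and assayed by HPLC, with fresh medium replaced each time.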

Caco-2 monolayers = assay: Caco-2 permeability study; type: in vitro ADME
[4] = mouse, in vivo, cited from earlier work
CSCs [5] = settings: cited from earlier work
CSCs [6] = settings: cited from earlier work; remark: listed apart in the source
[7] = i.v. bolus 0.5 mg/kg, two-compartment model

3, 3-Diindolylmethane-14 [DIM-14]
histological examination of lungs and tracheobronchial epithelium (lung tumor tissue; all groups): no signs of inflammation or edema
tumor microvessels (H & E histology) (lung tumor tissue; treated tumors versus untreated mice): only occasional, isolated microvessels
decrease in average number of tumor nodules versus control [1]: 29%
decrease in lung tumor volumes [1]: 29%
decrease in lung tumor weights versus vehicle control [1]: 30%
Volume of distribution (Vd) ([2]; i.v. bolus 0.5 mg/kg): 0.321 L/kg
Volume of distribution at steady state (Vdss) ([2]; i.v. bolus 0.5 mg/kg): 0.319 L/kg
K10 (elimination from central compartment) [2, 7]: 0.003 L/h
K21 (peripheral to central compartment) [2, 7]: 0.15 L/h
absolute oral bioavailability ([2]; oral 3.33 mg/kg): < 10%
reduction of relative SOX2 expression versus untreated control (SOX2): 1.9 fold
decrease of relative Nanog expression versus untreated control (Nanog): 2.4 fold
expression of NF-КB (NF-КB): significantly down regulated
reduction of β-actin relative Bcl-2 expression versus untreated control tumors (Bcl-2): 1.8 fold
decrease in average number of tumor nodules versus control [3]: 22%
decrease in lung tumor volumes [3]: 34%
decrease in lung tumor weights versus vehicle control [3]: 24%
drug release (In vitro release study): ~ 10%
average Peff, A–B (Caco-2 monolayers; Caco-2, donor pH 6.5, acceptor pH 7.4): approximately 0.26 ± 0.05 × 10^−6 cm/s
average Peff, B–A (Caco-2 monolayers; Caco-2, secretory direction): 0.41 ± 0.09 × 10^−6 cm/s

COc1ccc(C(c2c[nH]c3ccccc23)c2c[nH]c3ccccc23)cc1 [DIM-5]
Oral bioavaibility [4]: 39%

Oc1ccc(C(c2c[nH]c3ccccc23)c2c[nH]c3ccccc23)cc1 [DIM-8]
time to reach Cmax (Tmax) ([4]; po): about 60 min
Oral bioavaibility [4]: 6%

Clc1ccc(C(c2c[nH]c3ccccc23)c2c[nH]c3ccccc23)cc1 [DIM-12]
Oral bioavaibility [4]: 42%

CN(C)C(=N)N=C(N)N [Metformin]
concentrations at which it works against CSCs (CSCs [5]): 100 to 300 µM

CC[C@@H](C(=O)[C@@H](C)[C@@H](O)[C@H](C)[C@@H]1O[C@@H]([C@@H](CC)C(=O)O)CC[C@@H]1C)[C@H]1O[C@]2(C=C[C@@H](O)[C@]3(CC[C@@](C)([C@H]4CC[C@](O)(CC)[C@H](C)O4)O3)O2)[C@H](C)C[C@@H]1C [salinomycin]
reduction of the proportion of CSCs relative to paclitaxel (CSCs [6]): more than 100 fold

Lucifer Yellow [reference compound]
mean permeability of paracellular control (Caco-2 monolayers; Caco-2): < 0.15 ×10⁻⁶ cm/s
